The target in one test is T1, ADAM9 (Mus musculus, UniProt Q61072).
T1 sequence (Q61072 30-845): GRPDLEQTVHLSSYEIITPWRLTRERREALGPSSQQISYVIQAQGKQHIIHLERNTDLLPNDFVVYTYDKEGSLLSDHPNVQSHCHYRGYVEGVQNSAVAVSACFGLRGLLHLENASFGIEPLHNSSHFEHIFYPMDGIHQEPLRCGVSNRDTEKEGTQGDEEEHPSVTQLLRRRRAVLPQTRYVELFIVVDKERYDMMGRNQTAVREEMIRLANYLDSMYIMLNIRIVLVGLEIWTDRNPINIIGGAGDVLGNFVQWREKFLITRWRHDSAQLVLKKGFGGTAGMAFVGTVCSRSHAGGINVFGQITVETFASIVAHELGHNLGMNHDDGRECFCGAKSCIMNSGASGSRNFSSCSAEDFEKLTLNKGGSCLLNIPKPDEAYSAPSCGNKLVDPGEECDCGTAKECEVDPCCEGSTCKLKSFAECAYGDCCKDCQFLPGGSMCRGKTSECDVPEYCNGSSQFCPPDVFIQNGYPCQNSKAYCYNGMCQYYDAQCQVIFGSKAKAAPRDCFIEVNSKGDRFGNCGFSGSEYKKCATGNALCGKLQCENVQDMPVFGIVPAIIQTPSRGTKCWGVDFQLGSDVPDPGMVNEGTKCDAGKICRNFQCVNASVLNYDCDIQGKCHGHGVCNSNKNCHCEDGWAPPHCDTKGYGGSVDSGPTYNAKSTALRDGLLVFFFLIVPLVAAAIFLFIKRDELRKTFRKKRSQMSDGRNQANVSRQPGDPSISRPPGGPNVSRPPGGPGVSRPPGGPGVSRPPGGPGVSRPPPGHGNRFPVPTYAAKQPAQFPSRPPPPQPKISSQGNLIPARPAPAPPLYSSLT
The test is classed as cell-based. The following applies: for dose dependence of inhibition of ADAM9-dependent release of EphB4-AP: titration; for stimulation of ADAM9-dependent shedding of EphB4-AP: 20 ng/ml PMA, 100 μM PV or 2.5 μM IO, 30 minutes.

In test [1] the target is recombinant soluble ADAM9. The conditions noted are these: cited from earlier work; for Ki: read-out: Ki recombinant soluble ADAM9; for inhibition of recombinantly expressed ADAM9: concentrations up to 200 nM.
A further test concerns ADAM12. The following applies: read-out: Potency (IC50/inhibition constant) ADAM12, cell-based; cited from earlier work.
For test [2], the system named is ADAM10. The following applies: cited from earlier work; for IC50: read-out: Potency (IC50/inhibition constant) ADAM10, cell-based.
The subject of test [3] is EphB4-AP background shedding. Kind of test: Basal/background EphB4-AP shedding in cells expressing inactive ADAM9 E>A. The following applies: for effect on EphB4-AP shedding in the absence of active A9 (EA9 cells): 20 ng/ml PMA, 100 μM PV or 2.5 μM IO, 30 minutes. In kind it is cell-based, mouse. In short, it runs like this: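 Adam10/17-/- mEFs were co-transfected (Lipofectamine2000) with ADAM9 E>A plasmid (1.5 µg per 6-well well) and EphB4-AP (1 µg). After a 1 h OptiMEM wash, cells were held in fresh OptiMEM ± stimuli or inhibitor. Times were 30 min for stimuli (pervanadate freshly made from vanadate + H2O2) and 2 h for inhibitors. Readout was colorimetric AP in supernatant/(lysate+supernatant), as fold over untreated cells; mean ± SEM, ≥3 experiments, Dunnett's test.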

The target in test [4] is T2, ADAM10 (Mus musculus, UniProt O35598).
T2 sequence (O35598 215-749): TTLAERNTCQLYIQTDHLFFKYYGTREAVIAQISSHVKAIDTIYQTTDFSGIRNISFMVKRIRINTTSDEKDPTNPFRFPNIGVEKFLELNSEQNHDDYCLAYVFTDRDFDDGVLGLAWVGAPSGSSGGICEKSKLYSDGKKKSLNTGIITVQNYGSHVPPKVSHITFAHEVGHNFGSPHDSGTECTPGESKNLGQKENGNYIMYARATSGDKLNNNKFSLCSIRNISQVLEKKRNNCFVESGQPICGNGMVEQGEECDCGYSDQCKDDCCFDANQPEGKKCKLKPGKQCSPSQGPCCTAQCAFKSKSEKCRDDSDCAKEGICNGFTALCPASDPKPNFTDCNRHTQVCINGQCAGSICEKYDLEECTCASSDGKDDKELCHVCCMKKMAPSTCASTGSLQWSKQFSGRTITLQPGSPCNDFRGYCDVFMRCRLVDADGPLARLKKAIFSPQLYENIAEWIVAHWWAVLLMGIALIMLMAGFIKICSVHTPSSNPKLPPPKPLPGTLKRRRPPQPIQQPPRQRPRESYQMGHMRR
As to the kind of experiment: ADAM10-dependent shedding of BTC-AP in wild type mEFs. The test is classed as cell-based. The conditions noted are these: WT mEFs, Supplementary Figure 2. In outline:
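Wild-type mEFs were transiently transfected with AP-tagged betacellulin using Lipofectamine2000. Cells were washed 1 h in OptiMEM, then given fresh OptiMEM with or without test compound for 30 min to 2 h. AP activity was measured colorimetrically in supernatant and lysate from three identical wells. Shedding = supernatant AP / (lysate + supernatant AP).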

In a further test the test system is ADAM17. The following applies: 1 μM; cited from earlier work.
A further test deals with ADAM15. The conditions noted are these: read-out: Potency (IC50/inhibition constant) ADAM15, cell-based; cited from earlier work.

Entries after “also recorded” stand apart in the source; their conditions may differ. Like-named read-outs stand apart in the source and are kept apart here.

Data on 11 molecules can be found in paper PMC8606101 (The Biochemical journal, 2017).

As to GW280264X, the “lowest concentration effectively inhibiting ADAM9 activity” value at ADAM9 (increasing inhibition between 1 and 10 μM) stood at 0.5 µM.

The Ki is the equilibrium dissociation constant of an inhibitor or competing ligand from its target. Consider `CNC(=O)[C@@H](NC(=O)[C@H](CC(C)C)[C@H](O)C(=O)NO)C(C)(C)C` [Marimastat], for which, in test [1] (biochemical assays), the Ki is 274 nM. At ADAM9, this molecule had an IC50 of 130 nM. The “dose dependence of inhibition of ADAM9-dependent release of EphB4-AP” value (“dose dependence of inhibition … of EphB4-AP” below) on ADAM9 (Adam10/17−/− mEFs, 2 hours) was “dose-dependent manner”.

As for `CNC(=O)[C@H](Cc1c[nH]c2ccccc12)NC(=O)[C@@H](CC(=O)NO)CC(C)C` [GM6001], the values for the IC50 with ADAM12 and on ADAM9 were 5.93 µM and 720 nM, respectively. In addition, on ADAM9 (Adam10/17−/− mEFs, 2 hours), the “dose dependence of inhibition … of EphB4-AP” value was “dose-dependent manner”.

For the molecule “TIMP-1: tissue inhibitor of metalloproteinases 1”, the “inhibition of recombinantly expressed ADAM9” value in test [1] is reported as “not inhibited”. Also, the “effect on ADAM9-dependent increase in EphB4-AP shedding” value in the test with ADAM9 (concentrations up to 20 nM, Adam10/17−/− mEFs, 2 hours) is “not significantly affected; also recorded: did not affect”. Also, in the test on ADAM10 [2], the IC50 is under 1 nM. Moreover, in test [3] (up to 20 nM, Adam10/17−/− mEFs, 2 hours), the “effect on EphB4 background shedding in EA9 expressing cells” value is “no significant effect”.

Consider `C[C@H](CCC(=O)O)C[C@H](C)C[C@H](C)C(=O)/C=C(\O)[C@H](C)C[C@H](C)C/C=C/[C@@H](C)[C@@H](O)[C@@H](C)[C@@H](O)C[C@@H]1CC[C@@](C)([C@H]2CC[C@@](C)([C@@H](C)O)O2)O1` [ionomycin], for which, on ADAM9 (Adam10/17−/− mEFs), the “stimulation of ADAM9-dependent shedding of EphB4-AP” value (“stimulation” for short) is “not responsive”. The “effect on EphB4-AP shedding in the absence of active A9 (EA9 cells)” value (“effect on EphB4-AP shedding” below) in test [3] is given as “had no effect”.

For the molecule `CNC(=O)[C@H](Cc1ccccc1)NC(=O)[C@H](CC(C)C)[C@H](CSc1cccs1)C(=O)NO` [Batimastat/BB94, Batimastat], the IC50 against ADAM9 is 50 nM; with ADAM10 [2], about 200 nM.

Take `CNC(=O)[C@@H](NC(=O)[C@H](CCCc1ccccc1)[C@H](C)N(O)C=O)C(C)(C)C` [GI254023X]: the IC50 in test [1] (read-out: IC50 soluble ADAM9, biochemical assays) is 280 ± 110 nM. Moreover, the “effect on ADAM9-mediated shedding of EphB4-AP” value on ADAM9 (concentrations of up to 10 μM, Adam10/17−/− mEFs) is listed as “did not block”. For the same molecule, the “effect on ADAM9-dependent processing of EphB4-AP” value on ADAM9 (concentrations up to 5 μM) is “did not block”. For the same molecule, the “block of ADAM10 in cell-based assays” value in the test on ADAM10 [2] (1 μM) is given as “blocks ADAM10”. Moreover, the “lowest concentration inhibiting shedding of the ADAM10 substrate betacellulin-AP” value at ADAM10 [4] is 0.04 µM. The “block of ADAM17 in cell-based assays” value in the test with ADAM17 is reported as “not ADAM17”.

As to `CCCCCCCCCCCCCC(=O)O[C@@H]1[C@@H](C)[C@@]2(O)[C@@H](C=C(CO)C[C@]3(O)C(=O)C(C)=C[C@@H]23)[C@@H]2C(C)(C)[C@]12OC(C)=O` [PMA, phorbol-12 myristate 13-acetate], on ADAM9 (Adam10/17−/− mEFs), the “stimulation” value was “did not enhance”. The “effect on EphB4-AP shedding” value in test [3] was “had no effect”.

For the molecule pervanadate, the “stimulation” value on ADAM9 (Adam10/17−/− mEFs) is “not responsive”. Further, in test [3], the “effect on EphB4-AP shedding” value is “had no effect”.

`CC(C)C[C@H](CC(=O)NO)C(=O)N[C@H](C(=O)N[C@@H](C)C(=O)NCCN)C(C)(C)C` [TAPI-2]: in test [1] (biochemical assays), the Ki is 17 nM. The “dose dependence of inhibition … of EphB4-AP” value at ADAM9 (Adam10/17−/− mEFs, 2 hours) was “dose-dependent manner”.

B1: TIMP-3: tissue inhibitor of metalloproteinases 3 (protein, UniProt P35625 24-211, looked up)
Metalloproteinase inhibitor 3: CTCSPSHPQDAFCNSDIVIRAKVVGKKLVKEGPFGTLVYTIKQMKMYRGFTKMPHVQYIHTEASESLCGLKLEVNKYQYLLTGRVYDGKMYTGLCNFVERWDQLTLSQRKGLNYRYHLGCNCKIKSCYYLPCFVTSKNECLWTDMLSNFGYPGYQSKHYACIRQKGGYCSWYRGWAPPDKSIINATDP
As for B1, in test [1], the “inhibition of recombinantly expressed ADAM9” value is given as “not inhibited”. Moreover, the “reduction of the activity of ADAM9” value is 40-50% with ADAM9 (10 nM) and 75% with ADAM9 (20 nM). Moreover, the “effect on ADAM9-dependent EphB4-AP shedding” value with ADAM9 (10 nM, Adam10/17−/− mEFs, 2 hours) is “inhibited ADAM9 partially; also recorded: partially blocked”; with ADAM9 (20 nM, Adam10/17−/− mEFs, 2 hours), “strongly”. The IC50 was under 1 nM with ADAM10 [2] and about 20 nM with ADAM15.
